In the library only some 2.5% were active in any assay of this set; here they are far more common.
NS3 helicase inh – inhibitors of Hepatitis C virus NS3 helicase; NS3 helicase DNA unwinding, Cy5 molecular beacon fluorescence; inhibition, % at 10.9 µM; actives 0.56% (n = 290,000);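 active means inhibition above the mean of all tested compounds plus 3 SD, set per campaign, cut at about 35% in these data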;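 further: 0% = DMSO wells and 100% = thioflavine S control wells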
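Test system: hepatitis C virus NS3 helicase domain fragment enzyme. Also added: annealed dual-labelled DNA beacon duplex, ATP-started. Timing: 60 min unwinding reaction at 25 °C after ATP addition. Technique: Cy5 fluorescence. Measure: % inhibition of unwinding.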
UHRF1 MBD2 ctr – blocks human UHRF1 binding to methylated DNA. Q96T88. UHRF1 binding to methylated oligo, TR-FRET. inhibition, % at 4.4 µM. actives 0.75% (n = 370,000). AID 687016; in the data active means inhibition above about 21%;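 further: UHRF1 SRA domain binding a hemimethylated CpG hairpin DNA probe; 0% = median of test compound wells and 100% = reference inhibitor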
DNMT1 block – inhibitors of human DNMT1; P26358; DNMT1 molecular beacon, Hinp1I cleavage, fluorescence; inhibition (reported as % activation of signal), % at 10 µM; actives 0.83% (n = 360,000); AID 588458; in the data active means inhibition above about 50%
SUMO1-SIM PPI – alters human SUMO1 binding to SIM partners; P63165; SUMO1 binding to a labelled peptide, TR-FRET, 1 h; inhibition, % at 20 µM; actives 0.33% (n = 360,000); AID 602429
MBD2 DNA inh – MBD2-methylated oligo binding inhibition; AID 686964; TR-FRET, MBD2 binding to methylated oligonucleotide; actives 0.31% (n = 370,000); inhibition, % at 4.4 µM; Q9UBB5; in the data active means inhibition above about 13%
DSG3 Ab inh – human desmoglein-3 autoantibody binding inhibition; actives 0.48% (n = 310,000); DSG3-coupled beads, scFv-anti-DSG3-GFP binding, flow cytometry; stronger effect = lower value; P32926; binding (percent of control), % at 10 µM;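 active means binding more than 3 SD below its plate's average and above zero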;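 further: hits lower antibody fragment binding to DSG3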
NS3 hel confirm – confirmation of Hepatitis C virus NS3 helicase inhibitors; actives 31% (n = 1,600); shares compounds with NS3 helicase inh; NS3 helicase DNA unwinding, Cy5 molecular beacon fluorescence; AID 1943; inhibition, % at 10.9 µM;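 active means inhibition above the mean of all tested compounds plus 3 SD, cutoff set per campaign, cut at about 36% in these data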
FID counter trip – intercalator displacement, NS3 helicase counter-screen; shares compounds with NS3 helicase inh; DNA fluorescent intercalator displacement, fluorescence; inhibition, % at 7.9 µM; actives 4% (n = 1,600); AID 1945;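 further: 0% = vehicle and 100% = reference compound; higher means more displacement of ethidium bromide from the DNA hairpin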
FID counter DR – counter-screen for HCV NS3 helicase inhibitors: DNA intercalator displacement dose response | 120 tested, under 10 active | IC50, µM | shares compounds with NS3 helicase inh | fluorescent intercalator displacement from DNA, fluorescence; call rule not given here
* marks the source's active call; other numbers are inactive results; / = no result shown. Unless noted, no stated cut-off is given here; in the data, active means inhibition above about 37%; inactive means the rest.

SMILES | NS3 helicase inh | UHRF1 MBD2 ctr | DNMT1 block | SUMO1-SIM PPI | MBD2 DNA inh | DSG3 Ab inh | NS3 hel confirm | FID counter trip | others
O=C(Nc1cccc(-n2cnnn2)c1)c1ccccc1Br | 53.2* | 1.2 | -0.1 | -7.0 | -1.4 | 103.3 | -9.2 | 4.1
N=c1n(CCOc2ccccc2)c2ccccc2n1CCN1CCOCC1 | -4.5 | -0.9 | 2.9 | 0.2 | -5.9 | 120.2 | / | /
Cc1cc(O)c(C(=O)/C=C/c2ccccc2)c(=O)o1 | 43.5* | -1.6 | 8.1 | 18.7 | -3.4 | 121.7 | -11.4 | 2.2
CC(C)C[C@@H]1O[C@H](CCc2ccccc2)CC2=C1C(=O)OC(C)(C)O2 | / | 0.1 | / | 3.0 | 0.3 | / | / | /
COc1cccc2c1OC[C@@H](CO)[C@H]2N(C)C(=O)Nc1ccccc1 | 1.6 | / | -0.6 | -0.1 | / | 102.6 | / | /
COc1ccc(-c2nnn(CC(=O)N(Cc3ccco3)C(C(=O)NCC3CCCO3)c3ccco3)n2)cc1 (stereo not drawn) | 45.3* | -3.9 | 17.3 | -2.9 | -3.4 | 93.9 | -9.0 | -32.3
O=C(N/N=C/c1cc(Br)cc([N+](=O)[O-])c1O)c1ccc(NC(=O)c2ccc(F)cc2)cc1 | 36.8* | -1.5 | -12.1 | 6.3 | -7.0 | 89.8 | 8.5 | -2.0
CCn1c2ccccc2c2c3ncc4cccn4c3ccc21 | 43.7* | -9.5 | -8.4 | -11.4 | -4.1 | 119.2 | -7.5 | 49.6*
Nc1nonc1-n1nnc(C(=O)N/N=C/c2ccc(Cl)cc2Cl)c1CN1CCCCC1 | 8.8 | 0.1 | 13.9 | 4.1 | 8.7 | 108.1 | / | /
O=C(c1ccco1)[C@@H]1[C@@H]2C(=O)N(c3ccc(F)cc3)C(=O)[C@@H]2C2c3ccccc3C=CN21 (stereo partly drawn) | 43.3* | -9.6 | / | / | -5.2 | / | 2.8 | 12.5
O=C(CSc1n[nH]c(-c2ccccc2)n1)N1CCOCC1 | 7.9 | -3.1 | 2.2 | 3.7 | 0.3 | 99.6 | / | /
CC1=NN(c2ccc(Cl)cc2)C(=O)C1C(c1cccc(O)c1)c1c(C)[nH]n(-c2ccc(Cl)cc2)c1=O (stereo not drawn) | -2.6 | / | -51.1 | 24.8 | / | 108.8 | / | /
CCCc1cc(=O)oc2cc(C)c(CN3CCCC3)c(O)c12 | 39.9* | 9.5 | 46.6 | 32.5 | 7.3 | 88.5 | 41.5* | -22.4
O=C(c1ccc(C(F)(F)F)cc1)N1CCCCC1 | -2.7 | -0.2 | 2.4 | 0.7 | 2.0 | 99.3 | / | /
COCCCN1C(=O)C(=O)/C(=C(/O)c2ccc(S(=O)(=O)N3CCCCC3)cc2)C1c1ccc(F)cc1 (stereo not drawn) | 44.0* | -3.4 | -1.8 | -8.5 | -0.9 | 102.0 | -4.2 | -29.0
Cc1cc(/C=C2\SC(=O)NC2=O)c(C)n1-c1ccc(N2CCOCC2)cc1 | 29.0 | -1.3 | 2.0 | -4.1 | -1.6 | 111.3 | / | /
Cn1ccnc1Sc1ccc(/C=N/NC(=O)c2ccccc2O)cc1[N+](=O)[O-] | 47.0* | -3.5 | 2.5 | -3.9 | -5.9 | 112.8 | -4.1 | 12.9
COC(=O)c1sc(N2C(=O)C(O)=C(C(=O)c3ccc(C)o3)C2c2cc(OC)ccc2OC)nc1C (stereo not drawn) | 53.6* | -4.4 | 0.6 | -15.2 | 0.5 | / | 92.8* | -20.2 | FID counter DR=>79.4
Cc1nn(-c2ccccc2)c2c1C1(C(=O)N(C)c3ccccc31)C(C#N)=C(N)O2 (stereo not drawn) | 42.0* | -7.5 | -7.1 | 4.0 | -9.3 | / | -20.9 | -26.7
C/C(=N\O)c1ccc2c(c1)CC(C)O2 (stereo not drawn) | -7.8 | 1.3 | 1.9 | 13.7 | -0.6 | 111.3 | / | /
O=C(COc1ccc2ccccc2c1)NNC(=O)Cc1ccccc1 | 1.0 | 2.0 | 11.8 | -7.2 | -2.0 | 100.5 | / | /
CC1=NN(c2ccc(Br)cc2)C(=O)/C1=C/c1ccc(-c2ccccc2C(=O)O)o1 | 4.2 | -7.5 | 4.6 | 13.9 | -5.0 | 115.2 | / | /
CCOC(=O)c1ccc(NC(=S)N2CCN(C(=O)C3CCCO3)CC2)cc1 (stereo not drawn) | 5.5 | -0.5 | 0.0 | -2.4 | -4.2 | 102.0 | / | /
COCCNC(=O)Cn1cc(C(=O)c2ccco2)c2ccccc21 | 1.4 | -1.2 | 16.8 | -0.1 | 1.6 | 103.7 | / | /
CCCc1cc(=O)oc2cc(C)cc(OC(C)C(=O)NCC3CCC(C(=O)O)CC3)c12 (stereo not drawn) | 38.2* | 0.8 | 3.6 | 4.7 | 3.4 | 105.4 | -18.7 | -12.4
SMILES | NS3 helicase inh | UHRF1 MBD2 ctr | DNMT1 block | SUMO1-SIM PPI | MBD2 DNA inh | DSG3 Ab inh | NS3 hel confirm | FID counter trip | others
CCN1C(=O)c2cccc3c(S(=O)(=O)Nc4ccccc4OC)ccc1c23 | -25.5 | -3.7 | 1.0 | -13.5 | -0.9 | 98.2 | / | /
CCc1nnc(NS(=O)(=O)c2ccc(N/C=C\C(=O)c3cccc4ccccc34)cc2)s1 | 54.8* | -1.4 | -8.4 | 11.1 | 2.2 | 95.6 | 33.1 | 14.5
CC(=O)Oc1cc2c3c(c1)/C(=C1/SC(=S)NC1=O)C(=O)N3C(C)(C)C=C2C | 53.3* | 0.1 | -5.5 | -5.0 | 3.8 | 109.2 | 80.4* | 27.9
COc1ccc(C(=O)CC(=O)C(=O)Nc2ccc(Cl)cc2)cc1 | 42.5* | -0.4 | 0.0 | -12.8 | 1.4 | 90.9 | -1.7 | 15.0
COc1cccc(C(=O)Nc2ccccc2NC(=O)c2cccc(OC)c2)c1 | -13.5 | -0.1 | -0.3 | 1.6 | 3.8 | 104.9 | / | /
O=C1/C(=C/c2cccs2)CCC/C1=C\c1cccs1 | 71.8* | 8.8 | 9.9 | -16.1 | 0.6 | / | -2.9 | 0.8
CC(C)C1=NN(C(=O)c2ccccc2)C(O)(C(C)(C)C)C1 (stereo not drawn) | 0.6 | 0.1 | -2.6 | -2.1 | 1.9 | 81.0 | / | /
CN(C(=O)COc1ncnc2ccc(Br)cc12)C1CCCCC1 | / | -0.7 | -1.0 | -2.8 | 2.9 | 96.4 | / | /
CN(Cc1nc2ccc(F)cc2[nH]1)C(=O)C1CCC(=O)N(C2CC2)C1 (stereo not drawn) | 4.0 | 1.8 | -1.1 | 0.7 | 1.7 | 119.8 | / | /
O=C(CSc1nnc(-c2ccco2)n1Cc1ccccc1)c1ccc(F)cc1 | 39.3* | -0.6 | -0.1 | 2.4 | 3.9 | 98.5 | 74.1* | -2.2
CC(=O)c1ccc(NC(=O)CSc2nnc(NC(=O)c3ccco3)s2)cc1 | -2.1 | / | -1.0 | 5.5 | / | 111.2 | / | /
COc1ccc(/C(O)=C2/C(=O)C(=O)N(c3ccccn3)C2c2ccc(C(C)C)cc2)cc1 (stereo not drawn) | 38.9* | 4.9 | 1.6 | -10.7 | 4.1 | 93.0 | 84.9* | -12.9 | FID counter DR=>79.4
O=C(COc1ccc(Cl)cc1)NCc1nnc(SCC(=O)c2ccccc2)o1 | 15.8 | -4.2 | -1.5 | -1.2 | -2.7 | 91.3 | / | /

Source: PubChem BioAssay
